Laboratory results published in paper PMC6684861 (Traffic (Copenhagen, Denmark), 2018).
Primed or numbered codes have the meaning given here. No end group written: not given here. FITC′ = fluorescein isothiocyanate label

Legend:
U2OS cells [1] = details: compared with pol λ in U2OS cells; ref [24]; cited from earlier work
Impα = details: ref [24]; cited from earlier work
U2OS cells [2] = assay: Nuclear/cytosolic ratio of pol X-GFP adducts in transfected U2OS cells; type: cell-based, human; details: among the four mammalian enzymes, in the cell-types investigated
Procedure, shortened: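 U2OS cells in RPMI 1640 with 10% FBS (37 °C, 5% CO2) were seeded at 10,000 cells/chamber. They were transfected (Lipofectamine 2000, 1:4 DNA:reagent) with wild-type or NLS-mutant polymerase-GFP plasmids, then fixed at 24 h (3.7% formaldehyde), permeabilized and stained with CellMask and a nuclear stain. Confocal GFP intensity was measured in nuclear and cytoplasmic ROIs of ≥30 cells/construct. Ratios were averaged with ±2 SD outliers removed, then analysed by ANOVA/Tukey.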

ImpαΔIBB = ImpαΔIBB (Mus musculus, UniProt P52293); assay: X-ray crystallography of ImpαΔIBB-NLS peptide complexes; type: binding, murine; details: estimated from electron density
Procedure, shortened: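 ImpαΔIBB (15 mg/ml in 20 mM Tris pH 7.8, 125 mM NaCl, 5 mM DTT) was mixed with test NLS peptide at 1.25:1 molar excess. Crystals were grown by hanging-drop vapor diffusion. For two complexes the mother liquor was 0.7 or 0.8 M sodium citrate with 0.1 M HEPES pH 7.0. Rfree used 5% of reflections excluded from refinement. Geometry was checked with MolProbity.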

Substance	nuclear/cytosolic ratio of pol β (U2OS cells [1])	binding affinity of NLS for the minor binding pocket of Impα (Impα)	extent of nuclear localization, in words (U2OS cells [2])	occupancy of the minor binding pocket (ImpαΔIBB)
DNA polymerase β [pol β]	~ 3	highly selective binding affinity for the minor binding pocket of Impα	–	–
pol λ NLS: bipartite N-terminal NLS of pol λ (KAFPKRQKIHADASSKVLAKIPRREEGK-{FITC′})	–	–	greatest extent of nuclear localization	~ 70%
